# Screening results as filed in PubChem BioAssay.
# ERp5 block: ERp5 (human) disulfide isomerase inhibition. ERp5 insulin aggregation, absorbance 650 nm, 90 min. actives 0.05% (n = 350,000). Q15084. inhibition, % at 9.99 µM;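 active means mean replicate inhibition above about 25%, with every replicate also reaching it, limit read from the data, passing the limit was not always enough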
# PDI turbidity: PDI (human) enzyme inhibition; PDI insulin aggregation turbidity, A650, 90 min; inhibition, % at 10 µM; P07237; actives 0.052% (n = 350,000);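 active means mean inhibition across replicates of 30% or more, whatever share of single replicates reach that level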
# MLL AF4-AF9 inh: MLL-AF4/AF9 protein interaction inhibition; AID 651704; inhibition, % at 10 µM; AlphaScreen, biotin-AF4 peptide binding to FLAG-AF9; actives 0.47% (n = 350,000);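 active means every replicate reaching a set inhibition limit, whatever the replicate mean, cut at about 25% in these data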;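 further: 0% = plate neutral control median and 100% = total signal loss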
# FN deposit inh: fibronectin deposition inhibition | AH1F fibroblasts, Alexa488-fibronectin deposition fluorescence, overnight | inhibition, % at 12.6 µM | actives 0.086% (n = 350,000);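 active means mean inhibition across replicates of 30% or more, regardless of how many single replicates reach that level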;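 further: positive control wells lacked labelled fibronectin entirely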
#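 Material: AH1F fibroblast monolayer depositing Alexa488-labelled fibronectin into matrix | Input: 10000 AH1F cells/well | Medium: DMEM plus 2% serum, read in PBS | Reagent: Alexa488-fibronectin, 24 nM final in well | Compound dosing: One dose per compound, pinned | Schedule: 1 h adhesion, overnight exposure | Measured by: Fluorescence at 485 nm excitation, 525 nm emission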
# FGF22 binding: shifts melting point of recombinant human FGF22. Q9HCT0. recombinant FGF22 thermal shift, SYPRO orange fluorescence; percent of sucrose octasulfate shift, DMSO zero. activity (Tm shift, normalised), % at 9.99 µM. actives 1.5% (n = 340,000);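 active means mean Tm shift, scaled 0 neutral to 100 positive control, at about 1.3% or above, every replicate too, limit read from the data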
# Target sequence (Q9HCT0 whole entry, looked up): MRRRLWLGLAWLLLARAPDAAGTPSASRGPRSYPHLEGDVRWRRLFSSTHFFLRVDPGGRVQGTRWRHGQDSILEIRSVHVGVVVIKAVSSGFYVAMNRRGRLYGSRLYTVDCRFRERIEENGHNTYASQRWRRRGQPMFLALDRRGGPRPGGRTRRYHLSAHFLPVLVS
# ARNT TACC3 PPI: disruptors of human ARNT/TACC3 interaction. Q9Y6A5. AlphaScreen His-ARNT PAS-B/GST-TACC3 binding, luminescence; TACC3 fragment carries E629A point mutation. inhibition, % at 9.99 µM. actives 0.66% (n = 390,000);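 active means mean inhibition of replicates at least 50% and at least half of replicates each reaching 50%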;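 further: 0% = complete ARNT plus TACC3 wells and 100% = ARNT alone without TACC3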
# * marks the source's active call; other numbers are inactive results; . = no result given. Hits are enriched below; roughly 2.1% of the tested compounds scored in any of these assays.
SMILES,ERp5 block,PDI turbidity,MLL AF4-AF9 inh,FN deposit inh,FGF22 binding,ARNT TACC3 PPI
CCOC(=O)C1(CCc2ccccc2)CCN(C(=O)CCc2cnn(C)c2)CC1,3,5,0,-4,44*,-4
CC=Cc1ccc2n(c1=O)C[C@@H]1[C@@H](CO)[C@H](C(=O)NC3CCC3)N(S(C)(=O)=O)[C@H]21 (mixture of isomers),3,.,0,.,0,-2
Cc1ccccc1CS(=O)(=O)c1ncc(Cl)c(C(=O)Nc2ccc(F)cc2)n1,5,-7,2,39*,0,-4
Cc1ccc(C)c(S(=O)(=O)N=Nc2c(O)[nH]c3ccccc23)c1,2,0,-3,0,43*,-2
C[C@@H]1CN([C@@H](C)CO)C(=O)c2cccc(NC(=O)Nc3ccc4c(c3)OCO4)c2O[C@H]1CN(C)CC1CCCCC1,-2,.,7,1,0,11
COc1ccc(C(=O)Nc2ccc(NC(=O)c3cccs3)cc2)cc1Cl,2,-2,-2,-5,43*,3
COc1cccc(NC(=O)N[C@@H]2CC[C@@H](CC(=O)N3CCOCC3)O[C@H]2CO)c1,4,.,-2,.,0,6
COc1ccc2c3c([nH]c2c1)[C@@H](CO)N(C(C)=O)CC31CCN(C(=O)c2ccc3c(c2)OCO3)CC1,5,.,25*,-4,.,.
S=C(Nc1ccccc1)Nc1ccc2cn[nH]c2c1,-4,4,-5,-7,0,-4
O=C(CN1C(=O)CCC1=O)Nc1nc(-c2ccc3ccccc3c2)cs1,5,7,-1,0,44*,-3
CC(C)[C@H]1CC=CC[C@H](C)Oc2ccccc2C(=O)N(C)[C@@H](C)C(=O)N1 (mixture of isomers),.,.,.,-15,.,.
COc1ccc(C(C(=O)NC(C)(C)C)N(CCc2ccccc2)C(=O)CCC(=O)Nc2cc(C)on2)cc1 (stereo not given),1,-16,1,-3,0,29
COc1cccc(CN2CC3(CCN(Cc4ccccn4)CC3)c3c([nH]c4cc(OC)ccc34)[C@@H]2CO)c1,-1,.,6,.,.,.
O=C1CCC[C@@H]2c3[nH]c4ccccc4c3CCN12,4,.,4,.,0,-2
C/C=C/c1ccc([C@@H]2[C@@H](CO)N(C(=O)C3CC3)[C@H]2CN(C)C(=O)CC)cc1,2,.,2,.,0,1
CC(C)NC(=O)N(C)C[C@@H]1Oc2ccc(NC(=O)CCN3CCOCC3)cc2C(=O)N([C@@H](C)CO)C[C@H]1C,1,.,-13,.,0,-16
CCc1ccc(OCCCC(=O)NCc2ccco2)cc1,-1,1,-11,-13,44*,-2
Cc1ccc(SCCNC(=S)Nc2ccc(C)c(C)c2)cc1,.,18,.,1,.,.
C[C@H]1CN([C@@H](C)CO)C(=O)c2cccc(NS(=O)(=O)c3ccc(F)cc3)c2O[C@H]1CN(C)Cc1ccc(C(=O)O)cc1,0,.,-1,.,0,-8
O=C(COC(=O)/C=C/c1ccc([N+](=O)[O-])cc1)NCc1ccco1,-3,-5,-7,-2,0,1
CO[C@@H]1CN(C)C(=O)c2ccc(NC(=O)Nc3cccc(F)c3)cc2OC[C@@H](C)NC[C@@H]1C,2,.,4,1,0,4
O=C(Cn1cc2c(n1)CCCCC2)NC1CCN(Cc2ccccc2)CC1,1,.,2,4,43*,0
S=c1[nH]c(-c2ccccc2)cn1/N=C/c1ccc(Br)cc1,3,-5,-12,2,43*,-2
CCCC(=O)N1CC2(C1)CN(C(=O)C1CCCCC1)[C@H](CO)c1[nH]c3cc(OC)ccc3c12,36*,.,0,.,0,.
CCOC(=O)Cn1c(C)cc(COC)c(C#N)c1=O,1,1,0,.,43*,1
C[C@@H]1CCCCO[C@@H](CN(C)CC2CCCCC2)[C@H](C)CN([C@@H](C)CO)C(=O)c2cc(NC(=O)Nc3ccc4c(c3)OCO4)ccc2O1,-17,.,-14,.,1.4*,13
CC(C)c1cc(CNC(=O)CCc2nnc(CCCc3ccccc3)o2)on1,-3,11,0,0,43*,.
Cc1ccc(C(=O)OCC(=O)NCc2ccco2)s1,-1,-5,-1,-2,44*,-2
CCOC(=O)C1(Cc2ccc(Cl)cc2)CCN(C(=O)c2cc(C)nc(C)n2)CC1,2,11,1,-8,43*,8
Cc1cccc(Nc2nc(-c3cccs3)cs2)n1,.,-3,.,.,.,-3
